{"source": "PubChem BioAssay AID504360", "about": "(Broad Institute, 2011)", "note": "Activity calls are given as the source filed them.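 Rule for the calls: active = fitted curve rises past 10% of the positive control signal at or below the top valid tested dose; inconclusive = flat fit between 30 and 70%, or an unreliable fit; inactive = the rest, including signal that falls instead.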"}
{"system": "MEF A1-2A-tBid cells, caspase-3/7 luminescence, 3 h", "assay": "apoptosis induction in tBid-primed mouse fibroblasts – cell-based, MEF A1-2A-tBid, luminescence, dry powder, set 3, orthogonal assay for A1 inhibitor project, dose response (AID 504360)", "details": "not given", "summary_of_the_method": "(§1)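 Material: Mouse embryonic fibroblasts co-expressing A1 and tBid (A1-2A-tBid), primed | Buffer or medium: RPMI-1640, 10% FBS | Incubation: 3 h compound at 37 °C, 1 h reagent at room temperature | Signal: Luminescence from Caspase-Glo 3/7 DEVD-luciferin substrate, 1:1 in 50 mM HEPES | Evaluation: Caspase-3/7 activity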", "units": {"AC10": "nM"}}
{"molecule": "O=c1[nH]c2ccccc2c(Cl)c1[N+](=O)[O-]", "AC10": 2540}
{"molecule": "CCn1c(=O)c([N+](=O)[O-])c(Cl)c2ccccc21", "AC10": 1950}
{"molecule": "Cn1c(=O)c([N+](=O)[O-])c(S(C)(=O)=O)c2ccccc21", "AC10": 3280}
{"molecule": "COCCn1c(=O)c([N+](=O)[O-])c(Sc2ccc(C)cc2)c2ccccc21", "AC10": 16700}
{"molecule": "Cc1ccc(S(=O)(=O)c2c([N+](=O)[O-])c(=O)n(C)c3ccccc23)cc1", "AC10": 3190}
{"molecule": "COCCn1c(=O)c([N+](=O)[O-])c(Cl)c2ccccc21", "AC10": 1470}
{"molecule": "Cn1c(=O)c([N+](=O)[O-])c(Sc2ccccn2)c2ccccc21", "AC10": 2950}
{"molecule": "Cn1c(=O)c([N+](=O)[O-])c(Cl)c2ccccc21", "AC10": 1880}
{"molecule": "O=c1c([N+](=O)[O-])c(Cl)c2ccccc2n1Cc1ccccc1", "AC10": 12400}
{"molecule": "CC1(C)CCC(c2ccc(Cl)cc2)=C(CN2CCN(c3ccc(C(=O)NS(=O)(=O)c4ccc(N[C@H](CCN5CCOCC5)CSc5ccccc5)c(S(=O)(=O)C(F)(F)F)c4)cc3)CC2)C1", "AC10": 579}
{"system": "not listed separately", "assay": "apoptosis induction in tBid-primed mouse fibroblasts – cell-based, MEF A1-2A-tBid, luminescence, dry powder, set 3, orthogonal assay for A1 inhibitor project, dose response (AID 504360)", "details": "MEF A1-2A-tBid cells, caspase-3/7 luminescence, 3 h; at 35 µM (top of the series)", "summary_of_the_method": "as §1"}
{"molecule": "Cc1ccc(Sc2c([N+](=O)[O-])c(=O)n(Cc3ccccc3)c3ccccc23)cc1", "caspase activation": "3.46% (inactive)"}
{"molecule": "COc1ccc(CCNc2nc(N3CCOCC3)nc(N3CCOCC3)n2)cc1OC", "caspase activation": "1.3% (inactive)"}
{"molecule": "O=c1[nH]c2ccccc2c(O)c1[N+](=O)[O-]", "caspase activation": "2.36% (inactive)"}
{"molecule": "COc1nc2ccccc2c(Sc2ccc(C)cc2)c1[N+](=O)[O-]", "caspase activation": "1.61% (inactive)"}
{"molecule": "O=C(COc1ccc(Cl)cc1Cl)NNc1nc(N2CCOCC2)nc(N2CCOCC2)n1", "caspase activation": "-1.25% (inactive)"}
{"molecule": "CCn1c(=O)c(Sc2ccc(C)cc2)c(Sc2ccc(C)cc2)c2ccccc21", "caspase activation": "5.31% (inactive)"}
{"molecule": "Cc1ccc(Sc2c(Sc3ccc(C)cc3)c3ccccc3n(Cc3ccccc3)c2=O)cc1", "caspase activation": "1.55% (inactive)"}
{"molecule": "CCn1c(=O)c([N+](=O)[O-])c(Sc2ccc(C)cc2)c2ccccc21", "caspase activation": "1.72% (inactive)"}
{"molecule": "Cc1ccc(Sc2c([N+](=O)[O-])c(=O)n(C)c3ccccc23)cc1", "caspase activation": "10.3% (inactive)"}
{"molecule": "Cn1c(=O)c(Sc2ccccn2)c(Sc2ccccn2)c2ccccc21", "caspase activation": "3.1% (inactive)"}
{"molecule": "COc1c([N+](=O)[O-])c(=O)n(C)c2ccccc12", "caspase activation": "1.76% (inactive)"}
{"molecule": "C/C(=N\\Nc1nc(N2CCCCC2)nc(N2CCCCC2)n1)c1ccc(F)cc1", "caspase activation": "-0.355% (inactive)"}
{"molecule": "COc1nc2ccccc2c(Cl)c1[N+](=O)[O-]", "caspase activation": "1.9% (inactive)"}
{"molecule": "Cc1ccc(Sc2c(Sc3ccc(C)cc3)c3ccccc3n(C)c2=O)cc1", "caspase activation": "0.911% (inactive)"}
{"molecule": "COc1ccc(CCNc2nc(N3CCCC3)nc(N3CCCC3)n2)cc1OC", "caspase activation": "3.4% (inactive)"}
{"molecule": "COc1ccc(N2CCN(c3nc(NCCc4ccc(OC)c(OC)c4)nc(N4CCOCC4)n3)CC2)cc1", "caspase activation": "-0.079% (inactive)"}
{"molecule": "COCCn1c(=O)c(Sc2ccc(C)cc2)c(Sc2ccc(C)cc2)c2ccccc21", "caspase activation": "1.26% (inactive)"}
